# Results taken from PMC9894536 (Biomaterials science, 2023).
# Where a SMILES comes first, the peptide text is derived from it. The star is where a group is joined. X1 = C[C@H](Cn1cnc2c(N)ncnc21)OCP(=O)(O)OCCS*; Palmitoyl = CCCCCCCCCCCCCCCC(=O)*
# How the values were obtained:
# [1] = tested on: HBV; test: Anti-HBV efficacy, HBV DNA in supernatant of HepAD38 cells by qPCR; type: cell-based; conditions: Hepatitis B virus, HePAD38, 96 h, read-out: IC50, HBV production
# [2] = Nanobelt width by negatively stained transmission electron microscopy; type: physicochemical; conditions: TEM, 1 mM concentration, mean ± SD, n = 35
# Summary of the method: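 Samples were pH 7.4 aqueous solutions (1 mM shown), negatively stained and imaged by TEM. Nanobelt widths were measured from the images and reported as mean ± SD over 35 measurements.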
# [3] = type: physicochemical; conditions: addition of PBS (final 1x PBS) to 5 mM solution; 10 ul 10x PBS to 100 ul
# Summary of the method: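 Aqueous prodrug solutions, brought to pH 7.4 after purification, were gelled by adding 10× PBS at a 10:1 solution-to-buffer ratio to reach 1× PBS. Gel formation and the critical gelation concentration were judged by a simple vial-inversion test across prodrug concentrations.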
# [4] = Instantaneous gelation on injection into PBS; type: physicochemical; conditions: 10 mM solution assembled with 10 mM Nile red, injected into 10x PBS
# [5] = Critical micellization concentration by Nile red encapsulation assay; type: physicochemical; conditions: fluorescence ratio 635 nm vs 660 nm, aqueous, n = 3
# Summary of the method: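 Critical micellization concentration was read on a fluorometer as the concentration where the ratio of fluorescence at 635 nm (encapsulated Nile red) to 660 nm (free Nile red) shifted. Measurements were made in aqueous prodrug solutions, and data are mean ± SD of 3.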
# [6] = In vitro gel release of TFV-PA from hydrogel depots; type: physicochemical
# Summary of the method: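 Hydrogels were made from 5 and 10 mM prodrug solutions and aged at 37 °C under a fixed volume of PBS release medium. Supernatant was collected and replaced at set time points up to day 30 and analysed by analytical RP-HPLC. Release is given as nanomoles and as percent of conjugate in the original gel, mean ± SD, n = 3.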
# [7] = Free TFV release / prodrug stability with or without dithiothreitol; type: physicochemical; conditions: 100 μM in 1x PBS, 10 mM DTT, 37 °C; for TFV released by 24 hours with DTT: RP-HPLC and ESI MS
structure (smiles),measurement,setting,value
"C[C@H](Cn1cnc2c(N)ncnc21)OCP(=O)(O)O [TFV, tenofovir]",IC50,[1],1100 nM
CCCCCCCCCCCCCCCC(=O)N[C@H](C(=O)N[C@H](C(=O)N[C@@H](CSSCCOP(=O)(O)CO[C@H](C)Cn1cnc2c(N)ncnc21)C(=O)N[C@@H](CCC(=O)O)C(=O)O)C(C)C)C(C)C [TFV-PA2] (Palmitoyl-VVC(X1)E-OH; C-terminus assumed),nanobelt width,[2],11.8 ± 1.3 nm
same,gel formation of 5 mM solution,[3],weak gel formation
same,gelation upon injection,[4],formed gels instantly upon injection
same,critical micellization concentration (CMC),[5],51 µM
same,"average concentration in the release supernatant, 5 mM gels","[6]; 5 mM hydrogel, 37 °C, PBS release medium, RP-HPLC",361 ± 91 µM
same,"percent release on day 14, 5 mM gel","[6]; 5 mM hydrogel, 37 °C, PBS release medium, RP-HPLC, day 14, n = 3",56%
same,"prodrug released on day 14, 5 mM gel","[6]; 5 mM hydrogel, 37 °C, PBS release medium, day 14, mean ± SD",126 ± 7 nmol
same,"average concentration in the release supernatant, 10 mM gels","[6]; 10 mM hydrogel, 37 °C, PBS release medium, RP-HPLC",619 ± 268 µM
same,"percent release on day 14, 10 mM gel","[6]; 10 mM hydrogel, 37 °C, PBS release medium, RP-HPLC, day 14, n = 3",48%
same,"prodrug released on day 14, 10 mM gel","[6]; 10 mM hydrogel, 37 °C, PBS release medium, day 14, mean ± SD",217 ± 12 nmol
same,initial prodrugs released from hydrogel by day 14,"[6]; hydrogels aged at 37 °C with PBS release medium, RP-HPLC, day 14",about 50%
same,TFV released after 1 hour with DTT,"[7]; 1 hour, RP-HPLC, n = 3",more than 90%
same,TFV released by 24 hours with DTT,[7],all TFV released
CCCCCCCCCCCCCCCC(=O)N[C@H](C(=O)N[C@H](C(=O)N[C@H](C(=O)N[C@@H](CSSCCOP(=O)(O)CO[C@H](C)Cn1cnc2c(N)ncnc21)C(=O)N[C@@H](CCC(=O)O)C(=O)O)C(C)C)C(C)C)C(C)C [TFV-PA3] (Palmitoyl-VVVC(X1)E-OH; C-terminus assumed),nanobelt width,[2],18.9 ± 3.0 nm
same,gel formation of 5 mM solution,[3],robust gel formation
same,gelation upon injection,[4],formed gels instantly upon injection
same,critical micellization concentration (CMC),[5],8 µM
same,"percent released on day 30, 5 mM hydrogels","[6]; 5 mM hydrogel, 37 °C, PBS release medium, RP-HPLC, day 30, mean ± SD, n = 3",16.3 ± 1.3%
same,"prodrug released on day 30, 5 mM hydrogels","[6]; 5 mM hydrogel, 37 °C, PBS release medium, day 30, mean ± SD",36.7 ± 3.0 nmol
same,"percent released on day 30, 10 mM hydrogels","[6]; 10 mM hydrogel, 37 °C, PBS release medium, RP-HPLC, day 30, mean ± SD, n = 3",6.1 ± 0.5%
same,"average concentration of release supernatant from day 8 onwards, 10 mM gels","[6]; 10 mM hydrogel, 37 °C, PBS release medium, day 8 onwards",13.3 ± 4.2 µM
same,"prodrug released on day 30, 10 mM hydrogels","[6]; 10 mM hydrogel, 37 °C, PBS release medium, day 30, mean ± SD",27.3 ± 2.2 nmol
same,initial prodrugs retained in hydrogel on day 30,"[6]; hydrogels aged at 37 °C with PBS release medium, RP-HPLC, day 30",more than 80%
same,TFV released after 4 hours with DTT,"[7]; 4 hours, RP-HPLC, n = 3",more than 70%
same,TFV released by 24 hours with DTT,[7],all TFV released
